Measured values from PMC12370974 (Nature Communications, 2025).
Residue numbers refer to the chain shown, from its start. Each block holds one compound with its values, some of them ahead of it. Peptide text beside a SMILES is read from it.

How the values were obtained:
FL PRT1^Y317A = target: T1, FL PRT1^Y317A (Arabidopsis thaliana, UniProt Q8LBL5, Y317A); experiment: ITC binding of N-degron peptides to full-length PRT1 Y317A mutant; conditions: 25 °C, ITC buffer pH 7.5, one-site model
T1 sequence (Q8LBL5 1-410 Y317A): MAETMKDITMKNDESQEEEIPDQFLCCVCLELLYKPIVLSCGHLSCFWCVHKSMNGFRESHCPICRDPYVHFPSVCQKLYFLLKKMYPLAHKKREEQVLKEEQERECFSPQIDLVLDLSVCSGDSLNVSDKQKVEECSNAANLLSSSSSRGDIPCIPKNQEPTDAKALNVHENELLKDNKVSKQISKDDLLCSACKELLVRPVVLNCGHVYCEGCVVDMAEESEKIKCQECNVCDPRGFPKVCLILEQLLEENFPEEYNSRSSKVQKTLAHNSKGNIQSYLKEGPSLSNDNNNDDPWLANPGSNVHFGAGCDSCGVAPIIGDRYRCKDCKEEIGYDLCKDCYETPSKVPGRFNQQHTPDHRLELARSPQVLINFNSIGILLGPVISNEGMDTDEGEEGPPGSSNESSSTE
How it was run: (§1)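 Full-length PRT1 (wild type or point mutant) was expressed in E. coli BL21(DE3) with ZnSO4 and purified by Ni-NTA, TEV cleavage of the His6 tag and size exclusion into ITC buffer (50 mM Tris-HCl pH 7.5, 150 mM NaCl, 1 mM TCEP). Protein was at 45~55 μM and synthetic N-degron peptide at ~550 μM in the same buffer, with 19 injections at 25 °C. Data were fitted to a one-site model, with at least three runs.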

FL PRT1^I333A = target: T2, FL PRT1^I333A (Arabidopsis thaliana, UniProt Q8LBL5, I333A); experiment: ITC binding of N-degron peptides to full-length PRT1 I333A mutant; conditions: 25 °C, ITC buffer pH 7.5, one-site model
T2 sequence (Q8LBL5 1-410 I333A): T1 sequence (Q8LBL5 1-410 Y317A) with A317Y, I333A
How it was run: as §1

[1] = target: RING2 domain of PRT1, wild type (Arabidopsis thaliana); experiment: SEC-MALS
[2] = target: full-length (FL) PRT1 wild-type (WT), PROTEOLYSIS1 of Arabidopsis thaliana (Arabidopsis thaliana) (UniProt Q8LBL5); experiment: ITC
FL PRT1^WT = target: T3, FL PRT1^WT (Arabidopsis thaliana, UniProt Q8LBL5); experiment: ITC binding of N-degron peptides to full-length PRT1 wild-type
T3 sequence (Q8LBL5 1-410): T1 sequence (Q8LBL5 1-410 Y317A) with A317Y
How it was run: as §1

[3] = target: FL PRT1 I333A mutant (Arabidopsis thaliana) (UniProt Q8LBL5); experiment: ITC
[4] = target: FL PRT1 Y317A mutant (Arabidopsis thaliana) (UniProt Q8LBL5); experiment: ITC
FL PRT1^Y317A/I333A = target: T4, FL PRT1^Y317A/I333A (Arabidopsis thaliana, UniProt Q8LBL5, I333A/Y317A); experiment: ITC binding of N-degron peptide to full-length PRT1 Y317A/I333A double mutant; conditions: 25 °C, ITC buffer pH 7.5, FL PRT1 Y317A/I333A double mutation
T4 sequence (Q8LBL5 1-410 Y317A/I333A): T1 sequence (Q8LBL5 1-410 Y317A) with I333A
How it was run: as §1

[5] = target: T5, ZZ domain-deleted RING domains (RING1 + RING2) of PRT1 (Arabidopsis thaliana, UniProt Q8LBL5); experiment: ITC binding of N-degron peptide to ZZ domain-deleted PRT1; conditions: 25 °C, ITC buffer pH 7.5, RIP-RING (1-273)
T5 sequence (Q8LBL5 1-273): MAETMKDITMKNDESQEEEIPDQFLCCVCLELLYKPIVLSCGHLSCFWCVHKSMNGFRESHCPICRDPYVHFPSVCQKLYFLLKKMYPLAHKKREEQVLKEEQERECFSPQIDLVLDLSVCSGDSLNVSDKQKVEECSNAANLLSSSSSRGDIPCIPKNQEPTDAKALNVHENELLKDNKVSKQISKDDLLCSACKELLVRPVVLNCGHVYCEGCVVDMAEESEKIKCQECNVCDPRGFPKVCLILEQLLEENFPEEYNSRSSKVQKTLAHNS
How it was run: as §1, with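 “The” for “Full-length”, “truncation” for “(wild type or point mutant)”, “as a bRIP-tag fusion” for “BL21(DE3) with ZnSO4”, “Blue affinity chromatography” for “TEV cleavage of the His6 tag”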

PRT1^ZZ = target: T6, PRT1^ZZ (Arabidopsis thaliana, UniProt Q8LBL5); experiment: ITC binding of N-degron peptide to the ZZ domain of PRT1
T6 sequence (Q8LBL5 308-365): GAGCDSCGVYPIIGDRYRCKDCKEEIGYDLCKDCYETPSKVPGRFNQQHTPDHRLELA
How it was run: as §1, with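 “The” for “Full-length”, “truncation” for “(wild type or point mutant)”, “as a bRIP-tag fusion” for “BL21(DE3) with ZnSO4”, “Blue affinity chromatography” for “TEV cleavage of the His6 tag”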

Compound: C[C@H](NC(=O)[C@H](CCCCN)NC(=O)[C@@H](N)Cc1ccc(O)cc1)C(=O)O [YKA] (H-Tyr-Lys-Ala-OH)
dissociation constant (KD), binding affinity (FL PRT1^Y317A): not bound
dissociation constant (KD), binding affinity (FL PRT1^I333A): not bound

stoichiometry N [1]: 2
Compound: RING2 domain of PRT1, wild type (domain or fragment)

Kd [2]: 23.3 µM
Compound: YAA peptide

Compound: C[C@H](NC(=O)[C@H](C)NC(=O)[C@@H](N)Cc1c[nH]c2ccccc12)C(=O)O [WAA] (H-Trp-Ala-Ala-OH)
Kd (FL PRT1^WT): 2.85 ± 0.164 µM

Kd [3]: 13.7 µM
Kd [4]: 41.3 µM
Compound: Tyr N-degron peptide (Tyr-Lys-Phe)

Compound: C[C@H](NC(=O)[C@H](C)NC(=O)[C@@H](N)Cc1ccccc1)C(=O)O [FAA] (H-Phe-Ala-Ala-OH)
Kd (FL PRT1^WT): 5.45 ± 0.212 µM

Compound: NCCCC[C@H](NC(=O)[C@@H](N)Cc1ccc(O)cc1)C(=O)N[C@@H](Cc1ccccc1)C(=O)O [YKF, Tyr-Lys-Phe] (H-Tyr-Lys-Phe-OH)
dissociation constant (KD), binding affinity (FL PRT1^Y317A/I333A): considerably low affinity
binding affinity (KD) [5]: no binding affinity was detected
Kd (PRT1^ZZ): 10.1 µM
